In assay [1] the test system is Rattus norvegicus. Description: Induction in blood pressure in rat after single intravenous bolus injection. In kind it is functional. Put shortly:
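Pressor assay in anesthetized male rats following the U.S. Pharmacopeia procedure. Specific activity obtained by the Schild four-point design against the U.S.P. posterior pituitary reference standard; results in units/mg on anhydrous peptide weight.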

In assay [2] the test system is Rattus norvegicus. As to the kind of experiment: Antidiuretic effect in Brattleboro rat assessed as maximal depressions of urine flow after single intravenous bolus injection. It is filed as functional.
A further assay relates to Gallus gallus. Description: Reduction in vasomotor depression in chicken after single intravenous bolus injection. In kind it is functional. In outline:
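Avian vasodepressor assay in conscious chickens (Coon method per U.S. Pharmacopeia, modified by Munsick et al.). Four-point Schild design against the U.S.P. posterior pituitary reference standard; results in units/mg on anhydrous weight.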

Assay [3] is filed under the species Rattus norvegicus. As to the kind of experiment: Induction in uterus contraction in isolated rat uterine horns in vitro.
In assay [4] the test system is Rattus norvegicus. Description: Increase in urine osmolality in Sprague-Dawley rat measured per liter at 1.6 x 10^-12 mol, single intravenous bolus injection (reference value: 200 mosm).
For assay [5], the system named is Rattus norvegicus. Description: Decrease in glomerular filtration rate in Sprague-Dawley rat at 1.6 x 10^-11 mol, single intravenous bolus injection. In kind it is functional, organism-based. The following applies: in the assay text read “1.6 x 10^-12 mol” for “1.6 x 10^-11 mol”. In outline: (§1)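 Renal clearance in six male Sprague-Dawley rats, 250–275 g, under Inactin (10 mg/100 g ip), hydrated to 8% body weight with 2% ethanol/0.5% glucose. Infusion of 3% inulin, 1% mannitol, 0.6% NaCl, 2% alcohol at about 10 mL/h; 60 min equilibration; body temperature 37 °C. Urine volume determined gravimetrically, GFR from inulin (anthrone method), Na/K by flame photometry.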

The test system of assay [6] is Rattus norvegicus. Description: Reduction in urine flow in Sprague-Dawley rat at 1.6 x 10^-11 mol, single intravenous bolus injection. In kind it is functional, organism-based. The following applies: in the assay text read “1.6 x 10^-12 mol” for “1.6 x 10^-11 mol”. Put shortly: as §1
For assay [7], the system named is Rattus norvegicus. As to the kind of experiment: Reduction in fractional excretion of sodium in Sprague-Dawley rat at 1.6 x 10^-11 mol, single intravenous bolus injection. It is filed as functional, organism-based. To be noted: in the assay text read “1.6 x 10^-12 mol” for “1.6 x 10^-11 mol”. In outline:
as §1

Assay [8] has as its system Rattus norvegicus. As to the kind of experiment: Induction in blood pressure in rat at 1.6 x 10^-12 mol, single intravenous bolus injection. It is filed as functional, organism-based. In outline: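 Hydrated, Inactin-anesthetized male Sprague-Dawley rats with carotid artery cannulated; arterial pressure recorded on a physiograph after a single intravenous bolus of 1.6×10^-12 mol (21 microunits).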

Assay [9] deals with Rattus norvegicus. As to the kind of experiment: Reduction in fractional excretion of sodium in Sprague-Dawley rat at 4.2 x 10^-11 mol, single intravenous bolus injection. It is filed as functional, organism-based. In outline: (§2)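 Six male Sprague-Dawley rats (250–275 g), Inactin 10 mg/100 g i.p., hydrated to 8% body weight; carotid, jugular and bladder cannulated, 37 °C. Inulin/mannitol/NaCl infusion (300 mosm) ~10 mL/h, 60 min equilibration. Blood pressure from the carotid; urine volume weighed, four postinjection samples; GFR from inulin (anthrone); sodium by flame photometry.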

The test system of assay [10] is Rattus norvegicus. Description: Induction in blood pressure in rat at 4.2 x 10^-11 mol, single intravenous bolus injection. In kind it is functional, organism-based. Put shortly: as §2
Assay [11] relates to Rattus norvegicus. As to the kind of experiment: Reduction in urine flow in Sprague-Dawley rat at 4.2 x 10^-11 mol, single intravenous bolus injection. It is filed as functional, organism-based. In outline:
as §2

The test system of assay [12] is Rattus norvegicus. As to the kind of experiment: Decrease in glomerular filtration rate in Sprague-Dawley rat at 1.6 x 10^-12 mol, single intravenous bolus injection.
Assay [13] relates to Rattus norvegicus. As to the kind of experiment: Increase in urine osmolality in Sprague-Dawley rat measured per liter at 4.2 x 10^-11 mol, single intravenous bolus injection (reference value: 200 mosm). It is filed as functional.

The source made the active and inactive calls. The calls are words filed in the database; no cut-off is given here. Bridge positions count the residues as written; N and C are the ends. Square brackets hold non-standard residues; d marks the D form. Peptide text beside a SMILES is read from it. ΔPro = O=C(O)[C@@H]1C=CCN1; Mpa = O=C(O)CCS Some results are limits rather than exact numbers.

Consider `N=C(N)NCCC[C@H](NC(=O)[C@@H]1C=CCN1C(=O)[C@@H]1CSSCCC(=O)N[C@@H](Cc2ccc(O)cc2)C(=O)N[C@@H](Cc2ccccc2)C(=O)N[C@@H](CCC(N)=O)C(=O)N[C@@H](CC(N)=O)C(=O)N1)C(=O)NCC(N)=O`, for which the Activity was determined as 240 U/mg in the assay on Rattus norvegicus [1], 4134 U/mg in the assay on Rattus norvegicus [2], 345 U/mg in the assay on Gallus gallus and 69 U/mg in the assay filed under Rattus norvegicus [3].

As to `N=C(N)NCCC[C@H](NC(=O)[C@@H]1CCCN1C(=O)[C@@H]1CSSCCC(=O)N[C@@H](Cc2ccccc2)C(=O)N[C@@H](Cc2ccccc2)C(=O)N[C@@H](CCC(N)=O)C(=O)N[C@@H](CC(N)=O)C(=O)N1)C(=O)NCC(N)=O` ([Mpa]FFQNCPRG-NH2; disulfide 1-6), the Activity is on record as 29 U/mg with Rattus norvegicus [1], 810 U/mg in the assay with Rattus norvegicus [2], less than 1 U/mg in the assay with Gallus gallus and 0.3 U/mg in the assay listed under Rattus norvegicus [3].

With `N=C(N)NCCC[C@H](NC(=O)[C@@H]1C=CCN1C(=O)[C@@H]1CSSCCC(=O)N[C@@H](Cc2ccccc2)C(=O)N[C@@H](Cc2ccccc2)C(=O)N[C@@H](CCC(N)=O)C(=O)N[C@@H](CC(N)=O)C(=O)N1)C(=O)NCC(N)=O` ([Mpa]FFQNC[ΔPro]RG-NH2; disulfide 1-6), the Activity with Rattus norvegicus [4] is 700 milliosmole; in the assay on Rattus norvegicus [2], 13000 U/mg; with Gallus gallus it was 2.9 U/mg; in the assay filed under Rattus norvegicus [3] it was 6 U/mg. Also, the inhibition entry in the assay on Rattus norvegicus [5], in the assay with Rattus norvegicus [6] and in the assay with Rattus norvegicus [7] was “Active” in each case. In addition, the outcome with Rattus norvegicus [8] was inactive.

As for `N=C(N)NCCCC(NC(=O)[C@@H]1CCCN1C(=O)[C@@H]1CSSCCC(=O)N[C@@H](Cc2ccc(O)cc2)C(=O)N[C@@H](Cc2ccccc2)C(=O)N[C@@H](CCC(N)=O)C(=O)N[C@@H](CC(N)=O)C(=O)N1)C(=O)NCC(N)=O` (single isomer, unassigned) [DESMOPRESSIN], the Activity in the assay on Rattus norvegicus [1] came out at 395 U/mg; in the assay on Rattus norvegicus [2], 1400 U/mg; with Gallus gallus, 160 U/mg; in the assay filed under Rattus norvegicus [3], 29 U/mg.

As for `N=C(N)NCCC[C@H](NC(=O)[C@@H]1CCCN1C(=O)[C@@H]1CSSC[C@H](N)C(=O)N[C@@H](Cc2ccc(O)cc2)C(=O)N[C@@H](Cc2ccccc2)C(=O)N[C@@H](CCC(N)=O)C(=O)N[C@@H](CC(N)=O)C(=O)N1)C(=O)NCC(N)=O` [VASOPRESSIN], the inhibition result in the assay on Rattus norvegicus [9], in the assay with Rattus norvegicus [11] and in the assay with Rattus norvegicus [12] was “Active” each time. For the same compound, the result with Rattus norvegicus [10] was Active. In addition, the Activity in the assay on Rattus norvegicus [1] stood at 487 U/mg; with Rattus norvegicus [2], 503 U/mg; in the assay with Gallus gallus, 100 U/mg; with Rattus norvegicus [13], 700 milliosmole; in the assay listed under Rattus norvegicus [3], 12 U/mg.

These data come from ChEMBL document CHEMBL3244069, “Synthesis and biological activities of arginine-vasopressin analogues designed from a conformation-activity approach” (1979).
